Experimental data taken from the EternaBench riboswitch data.

Test system: MS2 coat protein
Test: apparent Kd, MS2 coat protein; higher = weaker binding; RNA-MaP array; FMN 200 µM where present
Method in brief: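 Stalled E. coli RNA polymerase produced the designs on Illumina sequencing-chip clusters. SNAP-549-labelled MS2 coat protein was added from 0.7 or 1.5 nM, doubling to 3 µM, without and then with constant ligand, in 100 mM Tris-HCl pH 7.5, 80 mM KCl, 4 mM MgCl2, BSA, DTT, yeast tRNA and Tween-20. The apparent Kd is the median of filtered per-cluster fits of green signal normalised to red-channel RNA signal and control-cluster median Fmax.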

[1] = designed as: OFF switch for flavin mononucleotide, no ligand
[2] = ligand present: flavin mononucleotide, designed as: OFF switch for flavin mononucleotide
[3] = designed as: ON switch for flavin mononucleotide, no ligand
[4] = ligand present: flavin mononucleotide, designed as: ON switch for flavin mononucleotide

Sequence | apparent Kd [1] | apparent Kd [2] | apparent Kd [3] | apparent Kd [4]
GAUUGACAUGAGGAUCACCCAUGUGAGGAUAUCGGCCGGACCUUGUUAGCUUCCACCGCGAGAAGGCACAUAGG | 30.9 nM | 41.6 nM |  | 
CUUCAGUCAGGAUAUGUUAAUCUCACCACUCGGCGAGCCGGACAGAAGGGACAUGAGGAUCACCCAUGUUAAAA | 39.1 nM | 23.4 nM |  | 
UGGACUGGGCAGAAGGGACAUGAGGAUCACCCAUGUCUUGGGCUACUUCAGUCAGGAUAUGCCCAUUGAAUAUCCGUGCAACAA | 15.4 nM | 76.9 nM |  | 
CAUGUCCUCGCAGGAUAUGCUGGACUUUGUCCAGCAGAAGGGUGAUAACAUGAGGAUCACCCAUGUGGACAUGAUAUAUUUAAU |  |  | 28.1 nM | 1720 nM
AUACUGAGCGUAAGUUACCUGAACAUGAGGAUCACCCAUGUGGAGGAUAUUGACCUAGCAAAGCUCGAGAAGGCCACUGGGAUG | 24.8 nM | 19.1 nM |  | 
UGAUAUGUAGUAGGAUAUCAGGUUACAUGAGGAUCACCCAUGUUAGAUUGGUGGAUAGAUGUUGAUGAGAAGGACUUUUGAGUU | 79.6 nM | 100 nM |  | 
AAAAAACAUGAGGAUCACCCAUGUCGAAAGACGUGAGGAUAUGUACAGACUUCGGUCUGUACAGAAGGCAUGUCAA |  |  | 94 nM | 20.2 nM
GGAGCCGGCACCGAGGAUAUUCAUAUUAAAACAUGAGGAUCACCCAUGUAGGCCAGAAGGCCUUGGGAGAAGGCGGAUCGGCUCG |  |  | 611 nM | 38.4 nM
GCGGAGGGUACAGGAUAUCGUCCUUAGUUGGUACGAGAAGGGUAGCGCUGCCACAUGAGGAUCACCCAUGUGCCCAAACUAAAA |  |  | 159 nM | 201 nM
UCGGCGCGAGGAUAUGCGGUUGCUUGGUAGGGUCGGAGCGUACAUGAGGAUCACCCAUGUAGAAGGCGCGCCGC | 18.8 nM | 25 nM |  | 
GCCAGGCAUGUAGGAUAUCCAUUGCGUCGCGUUGGAGAAGGGCAGCACACAUGAGGAUCACCCAUGUGGUCACCCAUGUAGUGU | 612 nM | 594 nM |  | 
CAGUUUUGAGGAUAUCCAUCCUCCUACAUGAGGAUCACCCAUGUUUCCCUCUGGGUUUUCGGAGAAGGCAGUUAUC | 341 nM | 251 nM |  | 
GGGUGGCGUAGAGGAUAUGUGUUACAUGAGGAUCACCCAUGUGCAUAUGAUGUUCGUGUGUCUGCAUAGAAGGCUACGUCGCUA |  |  | 28.3 nM | 27.6 nM
UGAUAGGACAGAGGAUAUACGUGCUAGAGAUACUAGCAAAAUAUCCUCACAUGAGGAUCACCCAUGUAGAAGGCUGUCCUAUCU | 18 nM | 83.3 nM |  | 
GACAUGAGGAUCACCCAUGUCCAACCAGAAGGCCAGGAAUCGGACCCGUGUAUCGGGUUCGAGAUGGAGGAUAUGGGCGCCGAA |  |  | 78.2 nM | 34.1 nM
UGUCGGAGCAGAGGAUAUUACAUGAGGAUCACCCAUGUAUGAACCAAUAGCUGGAAACAGCAAUGUCAGAAGGCUGCUCCGACA | 5 nM | 5.06 nM |  | 
UAUUGACAAGGAUAUUUGCGUAGUAACAUGAGGAUCACCCAUGUGAUACUAUGGAGCUCGAAAGAAGGUGUGCGAG | 20.5 nM | 22.8 nM |  | 
GCAUCCAAUGUGAGGAUAUACCUCUGGAUACAUAGGUAGAAGGCACAUGAGGAUCACCCAUGUUCCUAGGAUGC | 44.6 nM | 222 nM |  | 
CCUAGUUGGUAAGGAUAUCCUACACUGUUCUGACCCGUGCGAGCUACAUGAGGAUCACCCAUGUGGGAGAAGGUGCGUCAACGC | 18.2 nM | 17.9 nM |  | 
GUGUAGUCAGGAUAUACAUAGGAAGAGAAGAGAAGAGAAGUACAUGAGGAUCACCCAUGUAGAAGGGACAGUGU | 24.3 nM | 25.1 nM |  | 
GGAUCACAAAGUGAUCCAAUACGAACAUGAGGAUCACCCAUGUAGGAUAUGCUACUCAAAGAGUAGCAGAAGGACAUGUGCCUU | 35.4 nM | 296 nM |  | 
CCCAAACUUGGGUUUGGUGGUUCAUAGGAUAUGCUUGUACAUGAGGAUCACCCAUGUACUAUUGUGCAGAAGGGUGCAUGGCAA |  |  | 36.7 nM | 26.5 nM
UAUAUAUAGUAAGGAUAUGUAAUUAUUUUAUGAACAGAAGGUACUGACAUGAGGAUCACCCAUGUUUUAGUGUGGGCAUGUAGA | 82.9 nM | 119 nM |  | 
AUGCUUCACACAGGAUAUACAUGAGGAUCACCCAUGUGUCCUCCGUAAUUGACACCAAUUACGCUGUAGAAGGGUGUGAAGCAU | 258 nM | 188 nM |  | 
AAUAUGUUGCAGAAGGUUAUUUUUAUAACGUGCCACUUGACAUGAGGAUCACCCAUGUAAUUGAUGAAGGAUAUGCAAUAUAUU | 6.46 nM | 6.34 nM |  | 
UACAGACAUGAGGAUCACCCAUGUAAGGAUAUCGGUACUGAUGGUAUAAUCUACUCAGCGAGAAGGUACAGUGU | 33.6 nM | 33.2 nM |  | 
GCCUGCUGGCGAGGAUAUUCUGUGCGGUUCCAGCUCGUGUCUGUUACAUGAGGAUCACCCAUGUGGGAGAAGGUGUCUGUGGCC | 6 nM | 5.73 nM |  | 
CGGAACAUGAGGAUCACCCAUGUAGCUACUUAAAGGUGCUACAGAAGGGACAUUGCGCGUCAUGGUCAGGAUAUGUAGGGCUGA |  |  | 379 nM | 108 nM

Sequence | apparent Kd [1] | apparent Kd [2] | apparent Kd [3] | apparent Kd [4]
UUGGACGUCGUAGGAUAUGUAGGAUAUUCCUACAUGAGGAUCACCCAUGUUGACAUGGAAGUAGGACAGAAGGACGAUGUCCAU |  |  | 497 nM | 23.1 nM
GUAGAGUAAGGAUAUGGUGAAUAGGAUAGAAUGGUUAGAAACCAGAAGGUACAUGAGGAUCACCCAUGUAAUGU | 21 nM | 21.1 nM |  | 
GCACGGUAAGUGAGGAUAUACCUCUGGAUACAGAGGUAGAAGGCACAUGAGGAUCACCCAUGUUCCUGCCGUGC | 17.2 nM | 92.9 nM |  | 
UAUUAAUACGAAGGAUAUGGUUACAUGAGGAUCACCCAUGUAUGUAUUUUGAUCUAAUAAUUUAACCAGAAGGUCGAAUAUAAA | 40.6 nM | 77.3 nM |  | 
UACUUCCGAGGAUAUACAUGAGGAUCACCCAUGUGCUUCAGCAUCGAAAGAUGCAUGGGUAGAAGGCGGUAGUU | 44.6 nM | 50.4 nM |  | 
AGCUAAGAGUUAAUUGUGACAGUGAGAAGGCAAUAGUUUGUGACCGACAUGAGGAUCACCCAUGUUGAGGAUAUCACUAGCUAC | 6.83 nM | 19.4 nM |  | 
AAUGUGUGUCGAGGAUAUAUUAUAUGACAACAAACACAUACAUGAGGAUCACCCAUGUCCCAUGUAUAGAAGGCGAUGUGUGUG |  |  | 130 nM | 174 nM
UGGUACUACGGAGGAUAUCAUGUGUAAACAUGAGGAUCACCCAUGUCGUACGAGAGUACGGAGAUUGAGAAGGCCGUAGUACCU |  |  | 85.4 nM | 16.7 nM
UUAUUAUUUAUAGGAUAUUGAUGUUUGCUAGUACAAGAAGGAUAAACAUGAGGAUCACCCAUGUAGUUUAAGGUUAGUUUGUUU |  |  | 38.1 nM | 39.4 nM
AAGUCAGCAGGAUAUGCGAUGUUGGGCUAGAUAGCGUGACCACAUGAGGAUCACCCAUGUAGAAGGGCUGGCUA | 37.4 nM | 43.7 nM |  | 
GCACAAAGGUGACACCGUGUCGCUCAGGAUAUACGUGACGGCCCUCGCACAUGAGGAUCACCCAUGUAGAAGGGAGUUAAACGG | 7.66 nM | 14.9 nM |  | 
AUGGUGACGUAGAAGGGUGACAUGAGGAUCACCCAUGUGCCGAUAUUUUUCGAAAUAUGUCGGCCACAGGAUAUACGUGCCAUC |  |  | 68.7 nM | 136 nM
UAUGAACAUGAGGAUCACCCAUGUGGAAAGGACACAGGAUAUCAUCUCGCACGUGCGAUAUGAGAAGGGUGAUGGU |  |  | 117 nM | 180 nM
CAUAAGUCAGAGAAGGCGUACAUGCCCAGACUGUGACGGAUGACGACAUGAGGAUCACCCAUGUACGAGGAUAUCUGAGCAAUC | 22.9 nM | 168 nM |  | 
GGGCUGUCAGGAUAUCUCGGGCUCGGGUAAACUCGGGCUCGGGAGAAGGGACAUGAGGAUCACCCAUGUGGCUC | 42.1 nM | 51.5 nM |  | 
GCGACGAAAGUCGAACGAUGUAGCAGAAGGACAUGAGGAUCACCCAUGUCAGCUGUAACAGCCAUGUAGGAUAUGCUACAUCGA | 4.26 nM | 5.11 nM |  | 
GGAGAUACAUGAGGAUCACCCAUGUAGGAUAUCGGGUAUAUAUAUGGCGAAAGCCAUAUAUAUACCGAGAAGGGCGUACACACC | 8.59 nM | 8.11 nM |  | 
GCAGCACAGUUUUACAUGAGGAUCACCCAUGUCGAUUGUUAUGAGGAUAUGCAUCGUAUGAAGAUGCAGAAGGCAUUGUGCUGC |  |  | 6.96 nM | 5.5 nM
UUAUGGAUCACAGGAUAUCCAAGGGCGCGUCUGGCGCGCUCACAUGAGGAUCACCCAUGUCGAGUGGAGAAGGGUGGUUGACGG |  |  | 466 nM | 68.3 nM
GGUUUGCGGCAGGAUAUCCAUCCGCGGUGUGGUGGAGAAGGGCUGACAUGAGGAUCACCCAUGUGCGUCCUGUU | 25.1 nM | 30.5 nM |  | 
CCUCACAGAGGAUAUACGUCCACUGAACCCAUGAGGUUGCCACAUGAGGAUCACCCAUGUAGAAGGCUGUGCUG | 20.1 nM | 42.9 nM |  | 
GGAGCACACAUUAACAUGAGGAUCACCCAUGUCAAAAGACAUGAGGAUAUGGAUCCGAAAAGGAUCCAGAAGGCAUGGUUCUCC |  |  | 365 nM | 19.6 nM
AGAUGACAAAGUCAUCUCGCUCUGACAUGAGGAUCACCCAUGUAGGAUAUAUUACUCAAAGAGUAAUAGAAGGACAUGUGUCUG | 36.3 nM | 115 nM |  | 
AAUAAUUAGUAAGGAUAUACUAGCGAUUAGCUUGUAGAAGGUACAGUCUUAUGUAUAACAUGUUAACAUGAGGAUCACCCAUGU |  |  | 68.9 nM | 29.3 nM
GGGUACAUCGGAGGAUAUCAUGUAAAUACAUGAGGAUCACCCAUGUCUAUGGAGACAUCGGAGAUUGAGAAGGCCGAUGUACCG |  |  | 14.4 nM | 150 nM
GUAGCAUACCAAGGAUAUUUAGGGCUUUGAUAGACAUGAGGAUCACCCAUGUGGCGUUAGUCACGGGAGAAGGUGGUAUGCUAC |  |  | 383 nM | 81.9 nM
AAUGAAACUUAGAAGGCCUACAUGAGGAUCACCCAUGUGGCUUUAAGUGUAGGAGGAUAUGAGGAUGCGGGCAGGAACCCACGC | 6.17 nM | 11.6 nM |  | 
